SENP7 inh: inhibitors of human SENP7 protease. Q9BQF6. recombinant SENP7, Z-RLRGG-aminoluciferin luminescence, 40 min. hit rate 1.5% among 330,000. inhibition, % at 5 µM;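 active = inhibition above about 50% at the single test dose, limit read from the data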;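 note: plate controls were DMSO with enzyme for no effect and no enzyme buffer wells for full effect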
Target sequence (Q9BQF6 706-1050 limits assumed): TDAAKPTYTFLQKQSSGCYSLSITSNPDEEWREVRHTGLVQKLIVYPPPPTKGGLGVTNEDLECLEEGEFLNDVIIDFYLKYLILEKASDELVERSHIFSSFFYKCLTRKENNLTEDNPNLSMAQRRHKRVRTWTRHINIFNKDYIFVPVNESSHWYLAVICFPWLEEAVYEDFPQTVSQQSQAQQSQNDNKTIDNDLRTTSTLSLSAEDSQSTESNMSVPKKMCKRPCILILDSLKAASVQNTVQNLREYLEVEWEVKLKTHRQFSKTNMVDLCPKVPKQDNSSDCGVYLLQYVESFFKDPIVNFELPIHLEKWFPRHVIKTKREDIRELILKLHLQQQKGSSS
SENP6 inh: inhibitors of human SENP6 protease; Q9GZR1; Recombinant SENP6 catalytic domain, aminoluciferin luminescence; inhibition, % at 10 µM; hit rate 1.8% among 330,000; AID 2599;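 active = inhibition above about 50% at the single tested dose, limit read from the data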;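 note: plate controls were DMSO wells with enzyme for no effect and DMSO wells lacking enzyme for full effect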
SENP1 inh: blocks the human SENP1 SUMO protease catalytic domain | Q9P0U3 | recombinant SENP1 catalytic domain, CyPet-SUMO1-YPet FRET cleavage | inhibition, % at 10 µM | hit rate 0.21% among 360,000 | AID 624204;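 active = inhibition at least 30% at 10 µM, raw YFP signal under a set limit, fluorescence ratio 0.5 to 1.5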;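 note: 0% = enzyme with DMSO and 100% = no enzyme wells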
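Compound: 10 µM single point, 0.5% DMSO; Test system: hSENP1 catalytic domain, recombinant; Timing: 50 min reaction at room temperature; Technique: FRET, CFP and YFP emission; Control set: no-enzyme wells low, DMSO-plus-enzyme wells high control.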
SENP8 block-1: blocks the human protease SENP8; AID 2540; Q96LD8; inhibition, % at 10 µM; hit rate 1.2% among 330,000; purified SENP8, Z-RLRGG-aminoluciferin cleavage, luminescence; in the data active = inhibition above about 50%
Target sequence (Q96LD8 whole entry, looked up): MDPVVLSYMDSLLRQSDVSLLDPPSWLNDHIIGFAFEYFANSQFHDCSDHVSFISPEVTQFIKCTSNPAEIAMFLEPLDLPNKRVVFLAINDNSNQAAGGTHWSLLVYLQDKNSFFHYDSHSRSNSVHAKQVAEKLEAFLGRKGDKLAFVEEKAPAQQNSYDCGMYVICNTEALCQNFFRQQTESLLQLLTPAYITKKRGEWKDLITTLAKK
SENP8 block-2: blocks human SENP8 cleavage of Nedd8 substrate. Q96LD8. recombinant SENP8, Nedd8 substrate fluorescence. inhibition, % at 20 µM. hit rate 0.64% among 360,000; in the data active = inhibition mostly above about 40%, no sharp cut-off; inactive = mostly below about 27%
Platelet DG rel: platelet dense granule release activity; human platelet-rich plasma, SFLLRN dense granule ATP release, luminescence; hit rate 0.22% among 300,000; inhibition, %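 (compounds screened at 7.5 µM in platelet-rich plasma)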;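 active = mean replicate score, as percent of positive control, at or above 50; inconclusive = mean below 50 but at least one replicate at or above 50; inactive = mean and every replicate below 50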
SENP8 conf: human SENP8 inhibition, confirmed. shares compounds with SENP7 inh. Recombinant SENP8, Z-RLRGG-aminoluciferin luminescence, 60 min. inhibition, % at 12.5 µM. hit rate 40% among 6,200. AID 488912;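 active = mean inhibition across replicates above about 50%, limit read from the data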
SENP6 confirm: confirmation of human SENP6 protease inhibitors | shares compounds with SENP7 inh | recombinant SENP6, Z-RLRGG-aminoluciferin luminescence | inhibition, % at 12.5 µM | hit rate 58% among 6,200 | AID 488915
SENP7 confirm: confirmation of human SENP7 protease inhibitors; shares compounds with SENP7 inh; recombinant SENP7, Z-RLRGG-aminoluciferin luminescence, 40 min; inhibition, % at 12.5 µM; hit rate 69% among 6,200
Casp3 SENP sel: caspase-3 inhibition (SENP selectivity assay). shares compounds with SENP7 inh. purified caspase-3, Z-DEVD-aminoluciferin luminescence, 60 min. inhibition, % at 12.5 µM. hit rate 60% among 6,200. AID 488918;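 active = mean inhibition above about 50%, limit read from the data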;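 note: plate controls were enzyme with DMSO for no effect and wells without caspase-3 for full effect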
Luc interf: counter-screen for SENP inhibitors: luminescence interference; shares compounds with SENP7 inh; Pre-incubated SENP8/Z-RLRGG-aminoluciferin, luciferase luminescence interference; inhibition, % at 12.5 µM; hit rate 39% among 6,200;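 active = mean inhibition above about 50% when retested at one dose, limit read from the data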;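 note: plate controls were DMSO wells with completed reaction for no effect and substrate without enzyme for full effect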
Active calls of the source: *; i = inactive; ? = inconclusive; / = not tested or not shown. A selection: hits, their analogues and other compounds. The true share with any hit is near 2.6%.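 Rule for the calls, unless noted: active = mean inhibition above about 50% in the one-dose retest (limit read from the data); inactive = the rest.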

SMILES	SENP7 inh	SENP6 inh	SENP1 inh	SENP8 block-1	SENP8 block-2	Platelet DG rel	SENP8 conf	SENP6 confirm	SENP7 confirm	Casp3 SENP sel	Luc interf
COc1ccc(Cc2c(C(C)(C)C)nc3c(C)cc(Br)cn23)c(C)c1	/	/	3	/	-9	/	/	/	/	/	/
CCN(C(=O)COC(=O)CCOc1ccc(C(C)(C)C)cc1)c1c(N)n(Cc2ccccc2)c(=O)[nH]c1=O	/	/	0	/	4	/	/	/	/	/	/
COC(=O)c1sccc1-c1ccc(C(=O)Nc2cccnc2)o1	52*	48	3	21	-96	-4	45	40	76*	59*	4
Cc1ccc(/C=C/c2nnc(-c3cccc(C)c3)o2)cc1	13	80*	3	68*	-273	-10	3	0	-2	-2	-3
CN1C(=O)[C@H]2[C@@H](c3ccc(C(F)(F)F)cc3)N[C@]3(CCCN(CC4CCCCC4)C3=O)[C@H]2C1=O	/	/	1	/	16	/	/	/	/	/	/
O=[N+]([O-])c1ccc(-c2nc(=S)c3c(o2)CCCC3)cc1	0	0	3	-8	8	6	/	/	/	/	/
O=C(O)/C=C/C(=O)Nc1ccc(C(=O)c2ccccc2)cc1	0	-9	1	-6	13	2	/	/	/	/	/
CCC/C=C/c1ccc(CN2C(CC(C)C)C(=O)N(Cc3cn(CC4CCCCC4)nn3)CCS2(=O)=O)cc1 (stereo not drawn)	/	/	-2	/	-1	/	/	/	/	/	/
O=C(CN1C(=O)NC(Cc2c[nH]c3ccccc23)C1=O)Nc1ccc(Br)cc1F (stereo not drawn)	9	-7	3	0	-4	/	/	/	/	/	/
Nc1c(C(=O)NCc2ccc3c(c2)OCO3)c2nc3ccccc3nc2n1CCCN1CCOCC1	4	92*	-24	91*	-277	3	10	8	-3	3	-5
CC(C)c1ccc(-n2nnnc2SCC(=O)NC2CC2)cc1	-5	-10	0	-10	7	/	/	/	/	/	/
O=C(Nc1ccc(Oc2ccccc2)cc1)c1csc([C@@H]2O[C@H](CO)[C@H](O)[C@H](O)[C@H]2O)n1	/	/	4	/	15	/	/	/	/	/	/
CCOC(=O)Nc1ccc(C(=O)Oc2ccccc2)c(O)c1	53*	43	1	21	1	1	29	33	69*	20	43
CC1=NN(C(N)=S)C(=O)C1N=Nc1cccc(Cl)c1 (stereo not drawn)	66*	92*	1	85*	12	-1	37	90*	100*	90*	88*
O=C(Nc1ccc(F)c(Cl)c1)c1ccc2c(c1)OCO2	76*	88*	3	81*	5	7	5	90*	100*	84*	33
Cn1cccc1/C=C1\SC(=Nc2ccccc2)NC1=O	65*	80*	-85	72*	18	-38	44	61*	64*	63*	27
Fc1ccccc1NC(=S)Nc1cccc2cnccc12	78*	92*	-18	87*	-250	7	15	41	26	7	16
O=C(C(=O)N1CCN(Cc2ccc3c(c2)OCO3)CC1)c1c[nH]c2ccccc12	7	-13	-1	-10	-5	-6	/	/	/	/	/
COc1ccc2c(=O)c(-c3ccccc3)coc2c1	80*	79*	-1	75*	3	8	40	73*	93*	84*	34
CSc1ccc(NC(=O)Nc2cccn(Cc3ccccc3F)c2=O)cc1	49	63*	0	44	-190	4	21	9	43	26	-2
CCOc1ccc(N=Nc2c(N)[nH][nH]c2=O)cc1	72*	76*	2	65*	26	13	57*	61*	90*	88*	44
N#C/C(=C\c1cccnc1)c1ccccc1[N+](=O)[O-]	-7	5	2	-10	12	-10	/	/	/	/	/
N#C/C(=N\Nc1ccc(Cl)c(Cl)c1)C(=O)C1CC1	77*	96*	1	93*	35	9	92*	98*	100*	87*	45
Cc1ccc(NC(=O)c2cc3ccccc3o2)cc1S(=O)(=O)N(C)C	/	/	1	/	12	/	/	/	/	/	/
COC(=O)c1ccc(C(=O)OC)c(NC(=O)COC(=O)CCOc2ccc(C)cc2)c1	-13	-3	-1	-18	-80	-9	/	/	/	/	/
SMILES	SENP7 inh	SENP6 inh	SENP1 inh	SENP8 block-1	SENP8 block-2	Platelet DG rel	SENP8 conf	SENP6 confirm	SENP7 confirm	Casp3 SENP sel	Luc interf
CSc1nsc(SCC(=O)Nc2ccc(C(N)=O)cc2)n1	4	11	3	3	8	8	/	/	/	/	/
CC1(C(=O)NS(=O)(=O)c2cccc(F)c2)CCN1C(=O)C1(c2ccc(Cl)cc2)CCC1 (stereo not drawn)	/	/	1	/	-6	/	/	/	/	/	/
CCOc1ccc(N(C(C)C(=O)Nc2ccc(OC)cc2)S(C)(=O)=O)cc1 (stereo not drawn)	71*	0	-1	-9	11	3	6	7	-8	-2	-4
O=C(Nc1cccc(Cl)c1)Nc1ccc2c(c1)OCO2	75*	83*	17	61*	23	4	28	77*	94*	56*	21
O=C(OCc1ccc(Cl)c(Cl)c1)c1ccccn1	69*	80*	0	51*	8	-1	71*	69*	90*	71*	73*
O=C(Nc1ccc2ccccc2n1)c1ccc(Cl)cc1	72*	56*	-1	50*	0	-11	25	48	59*	59*	16
C=CCN1C(=O)/C(=C2/Sc3ccccc3N2C)SC1=Nc1ccccc1C	-2	-13	-4	-7	23	11	/	/	/	/	/
Cn1ncc([N+](=O)[O-])c1C(=O)n1nnc2ccccc21	/	/	1	/	3	/	/	/	/	/	/
COc1cccc(/C=C2\CCC(C3CCCC3)C2=O)c1 (stereo not drawn)	21	50*	1	40	12	12	48	48	66*	34	26
CCCCCc1ccc(CC(=O)Nn2c(C)nc3ccccc3c2=O)cc1	4	1	-1	-7	-1	1	/	/	/	/	/
C(=N\Nc1nc(-c2ccccc2)cs1)/c1ccco1	47	72*	-6	54*	-18	-1	65*	66*	87*	37	58*
Oc1ccc(/C=N/Nc2ncc(Br)cn2)c(O)c1	72*	86*	1	58*	9	7	73*	73*	90*	70*	75*
